Assay results reported in ChEMBL document CHEMBL3785037, “Compound profiling and 3D-QSAR studies of hydrazone derivatives with activity against intracellular Trypanosoma cruzi” (Bioorg Med Chem, 2016).

Assays:
[1] = test system: Trypanosoma cruzi; test: Antitrypanosomal activity against intracellular amastigotes stage of recombinant Trypanosoma cruzi Tulahuen expressing beta galactosidase infected in NIH/3T3 cells assessed as growth inhibition after 4 days by HTS-ready assay; format: functional, organism-based; conditions: NIH3T3, 96 h
Method in brief: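 NIH-3T3 fibroblasts were mixed 1:1 with β-galactosidase-expressing Tulahuen trypomastigotes from LLC-MK2 culture supernatants, at 1x10^3 cells/well, onto pre-dispensed compounds (50 to 0.00085 μM, DMSO ≤0.5%). Cultures were held 4 days at 37 °C, 5% CO2. Resorufin-β-D-galactopyranoside (5 µM in PBS with Igepal) was added for 4 h at room temperature, and fluorescence was read at 531/595 nm. Untreated parasites served as negative control.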

[2] = Cytotoxicity against mouse NIH/3T3 cells after 4 days by CellTiter-Glo luminiscence assay; format: cell-based, NIH3T3; conditions: read-out: TC50
Method in brief: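 Mouse embryonic fibroblasts were seeded at 1x10^3 cells/well onto pre-dispensed compounds (top concentration 100 μM) for 4 days at 37 °C, 5% CO2. Controls were 0.5% DMSO (100% viable) and amphotericin B 50 μM (100% toxicity). Viability was measured as ATP by CellTiter-Glo luminescence at room temperature. TC50 was obtained by nonlinear regression.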

[3] = test system: HepG2; test: Cytotoxicity against human HepG2 cells 48 hrs by CellTiter-Glo luminiscence assay; format: functional; conditions: HepG2, 48 h, read-out: TC50 (the source's name)
Method in brief: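 Human hepatoma cells were plated at 3,000 cells/well onto pre-dispensed compounds, handled as for the fibroblast assay, and incubated 48 h at 37 °C, 5% CO2. ATP-based viability was read by CellTiter-Glo luminescence after room-temperature incubation. TC50 was obtained by nonlinear regression.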

| Structure (SMILES) | IC50 ([1]; read-out: IC50) | IC50 ([1]; read-out: pIC50 (converted)) | CC50 at 96 h [2] | CC50 [3] |
| --- | --- | --- | --- | --- |
| Cc1ccc(SC/C=N/NC(N)=S)cc1 | 6.46 µM | 6.46 µM | > 50.1 µM | > 100 µM |
| C/C(=N\N=C1\SC(C(C)C)C(=O)N1c1ccccc1)c1ccc(Cl)c(Cl)c1 (stereo not given) | > 50.1 µM |  | > 50.1 µM | > 100 µM |
| CNC(=S)N/N=C(\C)c1ccc(Cl)c(Cl)c1 | 17 µM |  | > 50.1 µM | > 100 µM |
| NC(=S)N/N=C/CSc1ccccc1 | 9.33 µM | 9.33 µM | 3.55 µM | > 100 µM |
| C/C(=N\Nc1nc(C)cs1)c1ccc(Cl)c(Cl)c1 | 8.32 µM | 8.32 µM | 38.9 µM | > 100 µM |
| CCC1S/C(=N/N=C(\C)c2ccc(Cl)c(Cl)c2)N(c2ccccc2)C1=O (stereo not given) | > 50.1 µM |  | > 50.1 µM | > 100 µM |
| COc1ccc(-c2csc(N/N=C(\C)c3ccc(Cl)c(Cl)c3)n2)cc1 | 17 µM | 17 µM | > 50.1 µM | > 100 µM |
| CC/C(=N\Nc1nc(-c2ccc(Br)cc2)c(C)s1)c1cccc(Br)c1 | 24.6 µM | 24.5 µM | 33.1 µM | > 100 µM |
| C/C(=N\Nc1nc(-c2ccccc2)c(C)s1)c1ccc(Cl)c(Cl)c1 | 4.9 µM | 4.9 µM | 28.2 µM | > 100 µM |
| Cc1ccc(C)c(SC/C=N/NC(N)=S)c1 | 3.24 µM | 3.24 µM | 20.9 µM | > 100 µM |
| CC/C(=N\Nc1nc(-c2ccc(OC)cc2)cs1)c1cccc(Br)c1 | 30.2 µM | 30.2 µM | > 50.1 µM | > 100 µM |
| C/C(=N\Nc1nc(-c2ccc(F)cc2)cs1)c1ccc(Cl)c(Cl)c1 | 16.2 µM | 16.2 µM | 28.2 µM | > 100 µM |
| C/C(=N\N=C1\SC(C)C(=O)N1c1ccccc1)c1ccc(Cl)c(Cl)c1 (stereo not given) | > 50.1 µM |  | > 50.1 µM | > 100 µM |
| NC(=S)N/N=C/CSc1ccc(F)cc1 | 5.89 µM | 5.89 µM | > 50.1 µM | > 100 µM |
| CC/C(=N\Nc1nc(-c2ccc(C)cc2)cs1)c1cccc(Br)c1 | 26.3 µM | 26.3 µM | > 50.1 µM | > 100 µM |
| CC/C(=N\Nc1nc(-c2cccc([N+](=O)[O-])c2)cs1)c1cccc(Br)c1 | 22.9 µM | 22.9 µM | 38 µM | > 100 µM |
| COc1ccc(SC/C=N/NC(N)=S)cc1 | 17.4 µM | 17.4 µM | 0.52 µM | > 100 µM |
| O=[N+]([O-])c1ccc(-c2csc(N/N=C/c3ccccn3)n2)cc1 | 11 µM |  | > 50.1 µM | > 100 µM |
| CC/C(=N\Nc1nc(-c2ccccc2)cs1)c1cccc(Br)c1 | 18.2 µM | 18.2 µM | 26.3 µM | > 100 µM |
| C(=N\Nc1nc(-c2cccc3ccccc23)cs1)/c1ccccn1 | 3.39 µM | 3.39 µM | 7.24 µM | > 100 µM |

Further compounds by falling IC50 ([1]; read-out: IC50), results first:

| IC50 ([1]; read-out: IC50) | IC50 ([1]; read-out: pIC50 (converted)) | Structure (SMILES) | CC50 at 96 h [2] | CC50 [3] |
| --- | --- | --- | --- | --- |
| 3.24 µM | 3.24 µM | Cc1cccc(SC/C=N/NC(N)=S)c1 | > 50.1 µM | > 100 µM |
| 3.09 µM | 3.09 µM | NC(=S)N/N=C/CSc1ccccc1Cl | > 50.1 µM | > 100 µM |
| 2.69 µM | 2.69 µM | COc1ccc(-c2csc(N/N=C/c3ccccn3)n2)cc1 | 11.5 µM | > 100 µM |
| 2.63 µM | 2.63 µM | Cc1ccc(-c2csc(N/N=C/c3ccccn3)n2)cc1 | 43.6 µM | > 100 µM |
| 2.57 µM | 2.57 µM | NC(=S)N/N=C/CSc1cc(Cl)ccc1Cl | > 50.1 µM | > 100 µM |
| 2.29 µM | 2.29 µM | Fc1ccc(-c2csc(N/N=C/c3ccccn3)n2)cc1 | > 50.1 µM | 18.2 µM |
| 2.24 µM | 2.24 µM | COc1ccc(-c2csc(N/N=C(\C)c3ccccn3)n2)cc1 | 3.47 µM | > 100 µM |
| 2.24 µM | 2.24 µM | Brc1ccc(-c2csc(N/N=C/c3ccccn3)n2)cc1 | 14.1 µM | > 100 µM |
| 2.09 µM | 2.09 µM | NC(=S)N/N=C/CSc1ccc(Cl)cc1 | 39.8 µM | 75.9 µM |
| 1.7 µM | 1.7 µM | C/C(=N\Nc1nc(-c2ccc(C)cc2)cs1)c1ccccn1 | 4.47 µM | > 100 µM |
| 1.62 µM | 1.62 µM | NC(=S)N/N=C/CSc1ccc(Br)cc1 | 28.8 µM | 53.7 µM |
| 1.38 µM | 1.38 µM | Cc1sc(N/N=C/c2ccccn2)nc1-c1ccc(Br)cc1 | 18.6 µM | > 100 µM |
| 1.35 µM | 1.35 µM | C/C(=N\Nc1nc(-c2ccc(Br)cc2)c(C)s1)c1ccccn1 | 2 µM | > 100 µM |
| 1.32 µM | 1.32 µM | C/C(=N\Nc1nc(-c2ccc(F)cc2)cs1)c1ccccn1 | 4.9 µM | 91.2 µM |
| 1.26 µM | 1.26 µM | C/C(=N\Nc1nc(-c2ccc([N+](=O)[O-])cc2)cs1)c1ccccn1 | 20.9 µM | > 100 µM |
| 1.26 µM | 1.26 µM | C/C(=N\Nc1nc(-c2ccc(Cl)c(Cl)c2)cs1)c1ccccn1 | 2.34 µM | > 100 µM |
| 1.12 µM | 1.12 µM | C/C(=N\Nc1nc(-c2ccccc2)cs1)c1ccccn1 | 3.89 µM | 91.2 µM |
| 1.05 µM | 1.05 µM | C/C(=N\Nc1nc(-c2ccc(Cl)cc2)cs1)c1ccccn1 | 5.25 µM | > 100 µM |
| 1.05 µM | 1.05 µM | Clc1ccc(-c2csc(N/N=C/c3ccccn3)n2)c(Cl)c1 | 14.5 µM | > 100 µM |
| 1 µM | 1 µM | C/C(=N\Nc1nc(-c2ccc(Br)cc2)cs1)c1ccccn1 | 3.98 µM | 85.1 µM |
| 0.93 µM | 0.933 µM | C/C(=N\Nc1nc(-c2cccc3ccccc23)cs1)c1ccccn1 | 4.47 µM | > 100 µM |
| 0.89 µM | 0.891 µM | C/C(=N\Nc1nc(-c2cccc([N+](=O)[O-])c2)cs1)c1ccccn1 | 3.63 µM | > 100 µM |
| 0.79 µM | 0.794 µM | Clc1ccc(-c2csc(N/N=C/c3ccccn3)n2)cc1Cl | 10.7 µM | > 100 µM |
| 0.63 µM |  | C/C(=N\N=C(\N)S)c1ccc(Cl)c(Cl)c1 | 17.8 µM | 43.6 µM |
